Test results from article PMC9828401 (Acta Biochimica et Biophysica Sinica, 2022).
“Also recorded” adds a separate entry of the source. Read-outs that look alike come from different tables or passages of the source. Ends that are not written are not given here.

Legend:
PACAP = PACAP level determined by ELISA in RGC-5 cells; type: cell-based, mouse; conditions: for positive effect on PACAP expression level: over 10 μM
RGC-5 cells [1] = test: TUNEL assay, MPP-treated RGC-5 cells; type: cell-based, mouse; conditions: 8 mM MPP; for TUNEL signal (MPP-induced apoptosis): pre-treatment with 10 μM peptide
PAC1-R in RGC-5 cells = type: cell-based, mouse; conditions: 15 min; for PAC1-R level in RGC-5 cells (immunofluorescence) / nuclear translocation of PAC1-R in RGC-5 cells: 1 μM
PACAP promoter = PACAP promoter activity assay; type: cell-based, mouse; conditions: RGC-5; for positive effect on PACAP’s promoter activity: over 10 μM
PAC1-R promoter = PAC1-R promoter activity assay; type: cell-based, mouse; conditions: RGC-5
PAC1-R [2] = conditions: cited from earlier work
PAC1-R [3] = test: Western blot of PAC1-R in RGC-5 cells; type: cell-based, mouse; conditions: for PAC1-R expression by Western blot: 0.1 μM to 100 μM
In short: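 RGC-5 cells (F12, 10% FBS) were treated for 30 min with test compound (0.01–100 μM), with or without 50 μM 2-bromopalmitate; controls received serum-free medium. Blots were run by SDS-PAGE/PVDF, probed with rabbit anti-PAC1-R (C-terminal aa 506–525) and anti-β-actin, and detected with HRP-ECL.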

RGC-5 cells [4] = test: MTT cell viability assay, MPP-treated RGC-5 PD cell model; type: cell-based, mouse; conditions: for protection against decrease of cell viability induced by MPP: 0.1–100 μM, 2 h before 8 mM MPP
In short: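 RGC-5 cells were seeded at 4×10⁴ per well and pretreated with test compound (0.1–100 μM) for 2 h before 8 mM MPP. After 24 h, MTT (0.5 mg/mL) was added for 4 h and formazan was dissolved in isopropanol. Readout was OD₅₇₀, expressed as % of cells without MPP. At least four parallel replicates, repeated three times.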

PAC1-R [5] = conditions: cited from earlier work; remark: listed apart in the source
[6] = test system: M-PAC1R(Cys25/Ala25)-eGFP; test: Confocal microscopy of nuclear translocation of M-PAC1R; type: cell-based, mouse; conditions: 1 μM, 15 min
In short: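 CHO-K1 cells stably expressing C-terminally eGFP-tagged PAC1-R Cys25/Ala25 mutant, from lipofection, G418 (0.8–1 mg/mL) selection and limiting-dilution cloning; at least three clones with similar receptor levels run in parallel. Cells grown in 10% FBS medium at 37°C, 5% CO₂. Exposed to 1 μM test compound or none for 15 min; eGFP imaged by confocal microscopy (ex 488 nm, em 545 nm). ≥3 replicates, repeated three times.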

PAC1R-eGFP = test: Confocal microscopy of nuclear translocation of PAC1R-eGFP in PAC1R-CHO cells; type: cell-based, mouse; conditions: 1 μM, 15 min, vs control cells
In short: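 CHO-K1 cells (DMEM, 10% FBS, 37°C, 5% CO₂) stably transfected with C-terminally eGFP-tagged wild-type or Cys25Ala PAC1-R, selected with G418 (0.8–1 mg/mL) and cloned by limiting dilution; at least three matched clones were used. Cells were exposed to 1 μM test compound for 15 min, then imaged by confocal microscopy (ex 488/em 545 nm). Translocation was taken as nuclear/whole-cell fluorescence, with ≥3 replicates repeated three times.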

[7] = test system: PACAP promoter sequence (−858 bp to −536 bp); test: ChIP-PCR, PACAP promoter sequence, RGC-5 cells; type: cell-based, mouse; conditions: RGC-5, 1 μM, 15 min; antibody to PAC1-R C-terminus; 320 bp product
[8] = ref [20], [21]; cited from earlier work
[9] = test system: PAC1-R promoter sequence (−2019 bp to −1739 bp); test: ChIP-PCR, PAC1-R promoter sequence, RGC-5 cells; type: cell-based, mouse; conditions: RGC-5, 1 μM, 15 min; antibody to PAC1-R C-terminus; 280 bp product
PAC1-EC1 = PAC1-EC1 pre-saturated with PACAP(28–38); previous study; ref [19]; cited from earlier work
PAC1-R [10] = conditions: cited from earlier work; remark: listed apart in the source
[11] = ref [10]; cited from earlier work
[12] = target: T1, recombinant PAC1-EC1 protein; test: ITC
T1 chain: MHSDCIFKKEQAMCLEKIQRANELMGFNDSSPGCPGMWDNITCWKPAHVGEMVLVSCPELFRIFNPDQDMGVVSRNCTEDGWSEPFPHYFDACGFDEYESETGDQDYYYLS

[13] = RGC-5, 50 μM 2-bromopalmitate with 1 μM peptide

Molecule: CCCCCCCCCCCCCCC(Br)C(=O)O (stereo not drawn) [2-bromopalmitate, reference compound]
- inhibition of PACAP(28-38)- or TAT-induced PACAP expression (PACAP; 50 μM 2-bromopalmitate, 30 min, ELISA): inhibited
- inhibition of anti-apoptotic activities of PACAP(28-38) and TAT (RGC-5 cells [1]; 50 μM 2-bromopalmitate, TUNEL): significantly inhibited
- inhibition of nuclear translocation of PAC1-R induced by PACAP(28-38) or TAT (PAC1-R in RGC-5 cells; [13]): effectively inhibited
- inhibition of up-regulation of PAC1-R induced by PACAP(28-38) or TAT (PAC1-R in RGC-5 cells; [13]): effectively inhibited
- inhibition of PACAP(28-38)- or TAT-induced PACAP promoter activity (PACAP promoter; 50 μM 2-bromopalmitate, 15 min): significantly inhibited
- inhibition of PACAP(28-38)- or TAT-induced PAC1-R promoter activity (PAC1-R promoter; 50 μM 2-bromopalmitate, 15 min): significantly inhibited
- inhibition of oxidative stress-induced nuclear translocation and increase of PAC1-R expression (PAC1-R [2]; ref [23]): can inhibit
- truncated forms of PAC1-R with molecular weight smaller than 35 kDa (PAC1-R [3]; 50 μM 2-bromopalmitate with PACAP(28-38) or TAT, Western blot): decrease
- inhibition of PACAP(28-38)- or TAT-induced PAC1-R expression (PAC1-R [3]; 50 μM 2-bromopalmitate, 30 min, Western blot): inhibited

Molecule: C[n+]1ccc(-c2ccccc2)cc1 [MPP, 1-methyl-4-phenylpyridinium, reference compound]
- number of TUNEL-positive cells (RGC-5 cells [1]; 24 h): increased the number of TUNEL-positive cells
- apoptosis in RGC-5 cells (RGC-5 cells [4]; 8 mM MPP, MTT assay): significant apoptosis
- cells remaining viable after MPP (RGC-5 cells [4]; RGC-5, 8 mM MPP, 24 h, MTT, % of cells without MPP): about 31%

Molecule: GKRYKQRVKNK [PACAP(28-38)]
- expression level of PACAP (ELISA) (PACAP; 0.01 μM–10 μM, 30 min): significantly increase
- expression level of PACAP (ELISA) (PACAP; 0.1 μM–10 μM, 30 min): increased
- positive effect on PACAP expression level (PACAP): decreased
- TUNEL signal (MPP-induced apoptosis) (RGC-5 cells [1]; 24 h): significantly reduced
- binding to allosteric regulatory site (PAC1-R [5]; ref [16], [17]): binds to the allosteric regulatory site through both conformational and charge interaction
- nuclear translocation of M-PAC1-R (Cys25/Ala25) [6]: significantly weaker than that of the wild-type PAC1-R; also recorded: can not induce significant trafficking or aggregation
- PAC1-R level in RGC-5 cells (immunofluorescence) (PAC1-R in RGC-5 cells): increase the PAC1-R level
- nuclear translocation of PAC1-R in RGC-5 cells (PAC1-R in RGC-5 cells): induce significant nuclear translocation of PAC1-R
- nuclear translocation of PAC1R-eGFP (PAC1R-eGFP): significantly detected
- promoter activity of PACAP (PACAP promoter; 0.1 μM–10 μM, 15 min): significantly enhanced; also recorded: increased
- positive effect on PACAP’s promoter activity (PACAP promoter): decreased
- protection against decrease of cell viability induced by MPP (RGC-5 cells [4]; RGC-5, 24 h, MTT): significantly blocked
- ChIP-PCR band for PACAP promoter sequence [7]: positive band
- cytoprotective activities [8]: significant cytoprotective activities
- ChIP-PCR band for PAC1-R promoter sequence [9]: positive band
- promoter activity of PAC1-R (PAC1-R promoter; 0.1 μM–1 μM, 15 min): significantly enhanced
- promoter activity of PAC1-R (PAC1-R promoter; 0.1–100 μM, 15 min (legend of Figure 3B), *P<0.01 vs 0 μM): significantly enhanced
- PAC1-R expression by Western blot (PAC1-R [3]; 30 min): increased positively with the concentrations
- PAC1-R truncated form (about 35 kDa) (PAC1-R [3]; Western blot, 30 min): induced

Molecule: GRKKRRQRRRP [TAT]
- expression level of PACAP (ELISA) (PACAP; 0.1 μM–10 μM, 30 min): significantly increase; also recorded: increased
- positive effect on PACAP expression level (PACAP): decreased
- TUNEL signal (MPP-induced apoptosis) (RGC-5 cells [1]; 24 h): significantly reduced
- binding to allosteric regulatory site (PAC1-R [5]; ref [19]): binds to the same allosteric regulatory site mainly through charge interaction
- nuclear translocation of M-PAC1-R (Cys25/Ala25) [6]: significantly weaker than that of the wild-type PAC1-R; also recorded: can not induce significant trafficking or aggregation
- PAC1-R level in RGC-5 cells (immunofluorescence) (PAC1-R in RGC-5 cells): increase the PAC1-R level
- nuclear translocation of PAC1-R in RGC-5 cells (PAC1-R in RGC-5 cells): induce significant nuclear translocation of PAC1-R
- nuclear translocation of PAC1R-eGFP (PAC1R-eGFP): significantly detected
- binding signal from titration of TAT (PAC1-EC1): no binding signal is detected
- promoter activity of PACAP (PACAP promoter; 0.01 μM–10 μM, 15 min): significantly enhanced
- promoter activity of PACAP (PACAP promoter; 0.1 μM–10 μM, 15 min): increased
- positive effect on PACAP’s promoter activity (PACAP promoter): decreased
- protection against decrease of cell viability induced by MPP (RGC-5 cells [4]; RGC-5, 24 h, MTT): significantly blocked
- ChIP-PCR band for PACAP promoter sequence [7]: positive band
- cytoprotective activities [8]: significant cytoprotective activities
- ChIP-PCR band for PAC1-R promoter sequence [9]: positive band
- promoter activity of PAC1-R (PAC1-R promoter; 0.1 μM–1 μM, 15 min): significantly enhanced
- PAC1-R expression by Western blot (PAC1-R [3]; 30 min): increased positively with the concentrations
- PAC1-R truncated form (about 35 kDa) (PAC1-R [3]; Western blot, 30 min): induced

Molecule: PACAP38: form of PACAP, ligand of PAC1-R (HSDGIFTDSYSRYRKQMAVKKYLAAVLGKRYKQRVKNK; ends and bridges not checked; UniProt P18509 132-169, looked up)
- activation of PAC1-R (PAC1-R [10]; compared with PACAP27, ref [2]): significantly more complete and effective activity than PACAP27
- PAC1-R’s own expression (PAC1-R [2]; ref [22], [23]): up-regulate PAC1-R’s own expression
- nuclear translocation of PAC1-R (PAC1-R [2]; ref [22], [23]): induce the nuclear translocation of PAC1-R

Molecule: PACAP(6-38): PAC1-R antagonist (FTDSYSRYRKQMAVKKYLAAVLGKRYKQRVKNK; ends and bridges not checked; UniProt P18509 137-169, looked up, fragment)
- antagonism of PAC1-R (PAC1-R [10]; ref [15]): full antagonist

Molecule: pituitary adenylate cyclase-activating polypeptide (HSDGIFTDSYSRYRKQMAVKKYLAAVLGKRYKQRVKNK; ends and bridges not checked; UniProt P18509 132-169, looked up) [PACAP]
- therapeutic effect mediated by PAC1-R [11]: significant therapeutic effect

Molecule: GKRYKQRVKNK (ends and bridges not checked) [PACAP(28-38)]
- Ka [12]: 635000 M⁻¹

Molecule: GRKKRRQRRRP [TAT]
- Ka [12]: 503000 M⁻¹
